ChEMBL document CHEMBL1148313, “A new class of nonpeptide bradykinin B(2) receptor ligand, incorporating a 4-aminoquinoline framework. Identification of a key pharmacophore to determine species difference and agonist/antagonist profile” (J Med Chem, 2004)

biological target: T1, B2 bradykinin receptor (Homo sapiens, UniProt P30411); assay: Inhibition of specific binding of [3H]BK at 1 nM to human bradykinin receptor B2 expressed in CHO cells by 50%.; assay type: cell-based
T1 sequence (P30411 whole entry): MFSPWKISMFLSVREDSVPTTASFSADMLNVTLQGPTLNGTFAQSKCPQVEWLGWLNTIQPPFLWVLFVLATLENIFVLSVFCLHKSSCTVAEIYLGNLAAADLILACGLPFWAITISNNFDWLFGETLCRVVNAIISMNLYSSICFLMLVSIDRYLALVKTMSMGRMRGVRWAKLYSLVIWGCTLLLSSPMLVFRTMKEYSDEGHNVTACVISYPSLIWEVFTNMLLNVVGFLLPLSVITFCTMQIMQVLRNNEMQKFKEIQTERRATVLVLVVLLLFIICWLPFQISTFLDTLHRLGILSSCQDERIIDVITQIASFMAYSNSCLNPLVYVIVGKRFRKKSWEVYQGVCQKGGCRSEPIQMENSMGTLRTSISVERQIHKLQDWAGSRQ
Summary of the method: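 Intact CHO (dhfr−) cells stably expressing human B2, seeded 3.0 × 10⁴/well for 1 day. Incubated with [3H]BK and compound 2 h at 4 °C in HEPES/N-methyl-D-glucamine buffer pH 7.2 with enalaprilat, bacitracin and 0.1% BSA. Cells lysed in SDS/NaOH and counted; nonspecific binding with 1 μM BK. Three experiments.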

| Compound | IC50 [nM] |
| --- | --- |
| Cc1cc(N2CCCCC2)c2cccc(OCc3c(Cl)ccc(N(C)C(=O)CNC(=O)/C=C/c4ccc(C(=O)Nc5ccncc5)cc4)c3Cl)c2n1.Cl | 0.52 |
| CNC(=O)c1ccc(/C=C/C(=O)NCC(=O)N(C)c2ccc(Cl)c(COc3cccc4c(N(CCOC)CCOC)cc(C)nc34)c2Cl)cc1 | 19 |
| Cc1cc(N(C)C)c2cccc(OCc3c(Cl)ccc(N(C)C(=O)CNC(=O)Nc4cccc(C(=O)Nc5ccncc5)c4)c3Cl)c2n1.Cl | 2.2 |
| CNC(=O)c1ccc(/C=C/C(=O)NCC(=O)N(C)c2ccc(Cl)c(COc3cccc4c(NCCN(C)C)cc(C)nc34)c2Cl)cc1 | 2500 |
| Cc1cc(N2CCCCC2)c2cccc(OCc3c(Cl)ccc(N(C)C(=O)CNC(=O)/C=C/c4ccc(C(=O)N(C)C)cc4)c3Cl)c2n1.Cl.Cl.Cl.Cl | 0.76 |
| Cc1cc(N2CCOCC2)c2cccc(OCc3c(Cl)ccc(N(C)C(=O)CNC(=O)/C=C/c4ccc(C(=O)Nc5ccncc5)cc4)c3Cl)c2n1.Cl | 0.64 |
| CNC(=O)c1ccc(/C=C/C(=O)NCC(=O)N(C)c2ccc(Cl)c(COc3cccc4c(N(C)C)cc(C)nc34)c2Cl)cc1OC.Cl.Cl.Cl.Cl | 2 |
| Cc1cc(N2CCOCC2)c2cccc(OCc3c(Cl)ccc(N(C)C(=O)CNC(=O)/C=C/c4ccc(N5CCCC5=O)cc4)c3Cl)c2n1.Cl.Cl.Cl.Cl | 1.8 |
| CNC(=O)c1ccc(/C=C/C(=O)NCC(=O)N(C)c2ccc(Cl)c(COc3cccc4c(N5CCCC5)cc(C)nc34)c2Cl)cc1 | 87 |
| Cc1cc(N(C)C)c2cccc(OCc3c(Cl)ccc(N(C)C(=O)CNC(=O)/C=C/c4ccc(NC(=O)c5ccncc5)cc4)c3Cl)c2n1.Cl | 0.47 |
| Cc1cc(N2CCCCC2)c2cccc(OCc3c(Cl)ccc(N(C)C(=O)CNC(=O)/C=C/c4ccc(N5CCCC5=O)cc4)c3Cl)c2n1.Cl.Cl.Cl.Cl | 1.2 |
| Cc1cc(N2CCCCC2)c2cccc(OCc3c(Cl)ccc(N(C)C(=O)CNC(=O)/C=C/c4ccc(C(=O)NCc5ccccn5)cc4)c3Cl)c2n1.Cl | 2.5 |
| CNC(=O)c1ccc(/C=C/C(=O)NCC(=O)N(C)c2ccc(Cl)c(COc3cccc4c(N5CCN(C)CC5)cc(C)nc34)c2Cl)cc1 | 98 |
| Cc1cc(N(C)C)c2cccc(OCc3c(Cl)ccc(N(C)C(=O)CNC(=O)/C=C/c4ccc(C(=O)NCc5ccccn5)cc4)c3Cl)c2n1.Cl | 5.9 |

tested on: CHO; assay: Relative agonistic activity in IP formation compared to BK (10 nM) IPs in CHO cells expressing the cloned human B2 receptor at 1 uM concentration; assay type: functional, Cricetulus griseus
Summary of the method: (§1)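 Human B2-CHO cells labeled 24 h with [3H]inositol (1 μCi/mL). Preincubated in PBS/0.2% BSA with 10 mM LiCl for 30 min at 37 °C, then compound for 30 min at 37 °C. Stopped with 5% TCA. IP1–IP3 separated on AG 1-X8 and counted. Basal counts subtracted; response expressed relative to 10 nM BK.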

| Compound | Relative agonistic activity [%] |
| --- | --- |
| Cc1cc(N2CCCCC2)c2cccc(OCc3c(Cl)ccc(N(C)C(=O)CNC(=O)/C=C/c4ccc(C(=O)Nc5ccncc5)cc4)c3Cl)c2n1.Cl | 5.7 |
| Cc1cc(N2CCCCC2)c2cccc(OCc3c(Cl)ccc(N(C)C(=O)CNC(=O)/C=C/c4ccc(C(=O)N(C)C)cc4)c3Cl)c2n1.Cl.Cl.Cl.Cl | 17.2 |
| Cc1cc(N2CCOCC2)c2cccc(OCc3c(Cl)ccc(N(C)C(=O)CNC(=O)/C=C/c4ccc(N5CCCC5=O)cc4)c3Cl)c2n1.Cl.Cl.Cl.Cl | 6 |
| Cc1cc(N2CCCCC2)c2cccc(OCc3c(Cl)ccc(N(C)C(=O)CNC(=O)/C=C/c4ccc(N5CCCC5=O)cc4)c3Cl)c2n1.Cl.Cl.Cl.Cl | 14.8 |

tested on: CHO; assay: Relative agonistic activity in IP formation compared to BK (10 nM) IPs in CHO cells expressing the cloned human B2 receptor at 10 uM concentration; assay type: functional, Cricetulus griseus; summary of the method: as §1

| Compound | Relative agonistic activity [%] |
| --- | --- |
| Cc1cc(N2CCCCC2)c2cccc(OCc3c(Cl)ccc(N(C)C(=O)CNC(=O)/C=C/c4ccc(C(=O)Nc5ccncc5)cc4)c3Cl)c2n1.Cl | 12.7 |
| Cc1cc(N2CCCCC2)c2cccc(OCc3c(Cl)ccc(N(C)C(=O)CNC(=O)/C=C/c4ccc(C(=O)N(C)C)cc4)c3Cl)c2n1.Cl.Cl.Cl.Cl | 21.8 |
| Cc1cc(N2CCOCC2)c2cccc(OCc3c(Cl)ccc(N(C)C(=O)CNC(=O)/C=C/c4ccc(N5CCCC5=O)cc4)c3Cl)c2n1.Cl.Cl.Cl.Cl | 9.2 |
| Cc1cc(N2CCCCC2)c2cccc(OCc3c(Cl)ccc(N(C)C(=O)CNC(=O)/C=C/c4ccc(N5CCCC5=O)cc4)c3Cl)c2n1.Cl.Cl.Cl.Cl | 18.7 |

biological target: T2, B2 bradykinin receptor (Cavia porcellus, UniProt O70526); assay: Inhibition of specific binding of [3H]BK at 0.06 nM to bradykinin receptor B2 in guinea pig ileum membrane preparations by 50%.; assay type: cell membranes
T2 sequence (O70526 whole entry): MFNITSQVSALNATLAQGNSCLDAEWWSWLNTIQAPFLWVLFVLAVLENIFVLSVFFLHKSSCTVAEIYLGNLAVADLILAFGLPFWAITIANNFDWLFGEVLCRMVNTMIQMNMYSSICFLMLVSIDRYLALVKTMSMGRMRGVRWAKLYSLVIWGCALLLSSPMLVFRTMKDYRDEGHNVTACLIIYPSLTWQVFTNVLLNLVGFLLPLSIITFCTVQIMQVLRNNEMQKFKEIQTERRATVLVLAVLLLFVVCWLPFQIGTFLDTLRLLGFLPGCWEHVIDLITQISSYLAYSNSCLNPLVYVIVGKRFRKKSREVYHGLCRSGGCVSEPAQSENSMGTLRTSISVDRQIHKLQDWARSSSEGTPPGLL
Summary of the method: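 Ileum membranes from male Hartley guinea pigs, 0.2 mg protein/mL, in TES pH 6.8 containing phenanthroline, bacitracin, DTT, captopril and 0.1% BSA. Incubated with [3H]BK and compound at room temperature for 60 min. GF/B filtration, scintillation counting; nonspecific binding with 1 μM BK. Three experiments.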

| Compound | IC50 [nM] |
| --- | --- |
| Cc1cc(N2CCCCC2)c2cccc(OCc3c(Cl)ccc(N(C)C(=O)CNC(=O)/C=C/c4ccc(C(=O)Nc5ccncc5)cc4)c3Cl)c2n1.Cl | 240 |
| CNC(=O)c1ccc(/C=C/C(=O)NCC(=O)N(C)c2ccc(Cl)c(COc3cccc4c(N(CCOC)CCOC)cc(C)nc34)c2Cl)cc1 | 560 |
| Cc1cc(N(C)C)c2cccc(OCc3c(Cl)ccc(N(C)C(=O)CNC(=O)Nc4cccc(C(=O)Nc5ccncc5)c4)c3Cl)c2n1.Cl | 12 |
| CNC(=O)c1ccc(/C=C/C(=O)NCC(=O)N(C)c2ccc(Cl)c(COc3cccc4c(NCCN(C)C)cc(C)nc34)c2Cl)cc1 | 2300 |
| Cc1cc(N2CCCCC2)c2cccc(OCc3c(Cl)ccc(N(C)C(=O)CNC(=O)/C=C/c4ccc(C(=O)N(C)C)cc4)c3Cl)c2n1.Cl.Cl.Cl.Cl | 30 |
| Cc1cc(N2CCOCC2)c2cccc(OCc3c(Cl)ccc(N(C)C(=O)CNC(=O)/C=C/c4ccc(C(=O)Nc5ccncc5)cc4)c3Cl)c2n1.Cl | 37 |
| CNC(=O)c1ccc(/C=C/C(=O)NCC(=O)N(C)c2ccc(Cl)c(COc3cccc4c(N(C)C)cc(C)nc34)c2Cl)cc1OC.Cl.Cl.Cl.Cl | 5.6 |
| Cc1cc(N2CCOCC2)c2cccc(OCc3c(Cl)ccc(N(C)C(=O)CNC(=O)/C=C/c4ccc(N5CCCC5=O)cc4)c3Cl)c2n1.Cl.Cl.Cl.Cl | 13 |
| CNC(=O)c1ccc(/C=C/C(=O)NCC(=O)N(C)c2ccc(Cl)c(COc3cccc4c(N5CCCC5)cc(C)nc34)c2Cl)cc1 | 2300 |
| Cc1cc(N(C)C)c2cccc(OCc3c(Cl)ccc(N(C)C(=O)CNC(=O)/C=C/c4ccc(NC(=O)c5ccncc5)cc4)c3Cl)c2n1.Cl | 6.9 |
| Cc1cc(N2CCCCC2)c2cccc(OCc3c(Cl)ccc(N(C)C(=O)CNC(=O)/C=C/c4ccc(N5CCCC5=O)cc4)c3Cl)c2n1.Cl.Cl.Cl.Cl | 28 |
| Cc1cc(N2CCCCC2)c2cccc(OCc3c(Cl)ccc(N(C)C(=O)CNC(=O)/C=C/c4ccc(C(=O)NCc5ccccn5)cc4)c3Cl)c2n1.Cl | 40 |
| CNC(=O)c1ccc(/C=C/C(=O)NCC(=O)N(C)c2ccc(Cl)c(COc3cccc4c(N5CCN(C)CC5)cc(C)nc34)c2Cl)cc1 | 1500 |
| Cc1cc(N(C)C)c2cccc(OCc3c(Cl)ccc(N(C)C(=O)CNC(=O)/C=C/c4ccc(C(=O)NCc5ccccn5)cc4)c3Cl)c2n1.Cl | 28 |

tested on: Cavia porcellus; assay: In vivo functional antagonistic activity in inhibiting BK (5 ug/kg, i.v.) induced bronchoconstriction in guinea pigs by 100 ug/kg iv administration
Summary of the method: (§2)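 Male Hartley guinea pigs (470–750 g), fasted overnight, pentobarbital 30 mg/kg i.p., ventilated 10 mL/kg at 60 breaths/min, alcuronium 0.5 mg/kg i.v., propranolol 10 mg/kg s.c. BK in saline/0.1% BSA i.v.; compound in 5% citric acid i.v. 25 min after first BK, BK repeated 5 min later. Peak insufflation pressure rise (Konzett–Rössler); % inhibition versus vehicle, n = 3–4.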

| Compound | Inhibition [%] |
| --- | --- |
| Cc1cc(N(C)C)c2cccc(OCc3c(Cl)ccc(N(C)C(=O)CNC(=O)Nc4cccc(C(=O)Nc5ccncc5)c4)c3Cl)c2n1.Cl | 97.7 |
| Cc1cc(N2CCOCC2)c2cccc(OCc3c(Cl)ccc(N(C)C(=O)CNC(=O)/C=C/c4ccc(C(=O)Nc5ccncc5)cc4)c3Cl)c2n1.Cl | 91.8 |
| Cc1cc(N2CCCCC2)c2cccc(OCc3c(Cl)ccc(N(C)C(=O)CNC(=O)/C=C/c4ccc(C(=O)NCc5ccccn5)cc4)c3Cl)c2n1.Cl | 72.6 |
| Cc1cc(N(C)C)c2cccc(OCc3c(Cl)ccc(N(C)C(=O)CNC(=O)/C=C/c4ccc(C(=O)NCc5ccccn5)cc4)c3Cl)c2n1.Cl | 97.3 |

tested on: Cavia porcellus; assay: In vivo functional antagonistic activity in inhibiting BK (5 ug/kg, i.v.) induced bronchoconstriction in guinea pigs by 10 ug/kg iv administration; summary of the method: as §2

| Compound | Inhibition [%] |
| --- | --- |
| Cc1cc(N(C)C)c2cccc(OCc3c(Cl)ccc(N(C)C(=O)CNC(=O)/C=C/c4ccc(C(=O)N(C)C)cc4)c3Cl)c2n1.Cl.Cl | 73.4 |
| Cc1cc(N2CCOCC2)c2cccc(OCc3c(Cl)ccc(N(C)C(=O)CNC(=O)/C=C/c4ccc(C(=O)Nc5ccncc5)cc4)c3Cl)c2n1.Cl | 46.2 |
| CNC(=O)c1ccc(/C=C/C(=O)NCC(=O)N(C)c2ccc(Cl)c(COc3cccc4c(N(C)C)cc(C)nc34)c2Cl)cc1OC.Cl.Cl.Cl.Cl | 88.7 |
| Cc1cc(N(C)C)c2cccc(OCc3c(Cl)ccc(N(C)C(=O)CNC(=O)/C=C/c4ccc(NC(=O)c5ccncc5)cc4)c3Cl)c2n1.Cl | 59 |
